Measured values reported in ChEMBL document CHEMBL3352548, “Small-molecule suppression of β-lactam resistance in multidrug-resistant gram-negative pathogens” (J Med Chem, 2014).
In brackets after ≈: the same amount, converted by molar mass. Activity calls are given as the source filed them. No cut-off for these calls is given here.

What was measured:
Pseudomonas aeruginosa [1] = experiment: Antibacterial activity against Pseudomonas aeruginosa PA53 assessed as fold reduction in meropenem MIC at 60 uM after 16 hrs by microdilution method; format: functional
How it was run: (§1)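 MIC of each compound alone was determined first. Antibiotic MICs (imipenem or meropenem for A. baumannii; ceftazidime or meropenem for P. aeruginosa) were then measured with compound at fixed sub-MIC concentrations. Fold reduction is MIC without compound divided by MIC with compound.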

Acinetobacter baumannii [2] = experiment: Antibacterial activity against Acinetobacter baumannii ATCC BAA-1605 assessed as fold reduction in meropenem MIC at 60 uM after 16 hrs by microdilution method; format: functional; how it was run: as §1
Acinetobacter baumannii [3] = experiment: Antibacterial activity against Acinetobacter baumannii ATCC BAA-1605 assessed as fold reduction in meropenem MIC at 30 uM after 16 hrs by microdilution method; format: functional; how it was run: as §1
Pseudomonas aeruginosa [4] = experiment: Antibacterial activity against Pseudomonas aeruginosa PA53 assessed as reduction in CFU at 60 uM after 6 hrs by time kill assay; format: functional
How it was run: (§2)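 Time-kill: cultures were grown at 37 °C with shaking with compound (15 μM for BAA-1605, 60 μM for PA53), meropenem (1–32 μg/mL for BAA-1605, 1–64 μg/mL for PA53), or both. Samples taken at 2, 4, 6, 8 and 24 h were serially diluted in CAMHB, plated on nutrient agar, incubated overnight at 37 °C, and colonies counted.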

Acinetobacter baumannii [5] = experiment: Antibacterial activity against Acinetobacter baumannii ATCC BAA-1605 assessed as reduction in meropenem MIC at 60 uM after 6 hrs by time kill assay; format: functional
Pseudomonas aeruginosa [6] = experiment: Antibacterial activity against Pseudomonas aeruginosa PA53 assessed as reduction in meropenem MIC at 60 uM after 6 hrs by time kill assay; format: functional, organism-based
Acinetobacter baumannii [7] = experiment: Antibacterial activity against Acinetobacter baumannii ATCC BAA-1605 assessed as reduction in CFU at 60 uM after 6 hrs by time kill assay; format: functional, organism-based
Acinetobacter baumannii [8] = experiment: Antibacterial activity against Acinetobacter baumannii ATCC BAA-1605 assessed as complete inhibition of bacterial growth after 16 hrs by microdilution method; format: functional; conditions: ATCC BAA-1605, 16 h; how it was run: as §1
Pseudomonas aeruginosa [9] = experiment: Antibacterial activity against Pseudomonas aeruginosa PA53 assessed as complete inhibition of bacterial growth after 16 hrs by microdilution method; format: functional; conditions: PA53, 16 h; how it was run: as §1
Acinetobacter baumannii [10] = experiment: Antibacterial activity against Acinetobacter baumannii ATCC BAA-1605 assessed as fold reduction in imipenem MIC at 60 uM after 16 hrs by microdilution method; format: functional; how it was run: as §1
Pseudomonas aeruginosa [11] = experiment: Antibacterial activity against Pseudomonas aeruginosa PA53 assessed as fold reduction in ceftazidime MIC at 60 uM after 16 hrs by microdilution method; format: functional; how it was run: as §1
Acinetobacter baumannii [12] = experiment: Antibacterial activity against Acinetobacter baumannii ATCC BAA-1605 assessed as fold reduction in imipenem MIC at 30 uM after 16 hrs by microdilution method; format: functional; how it was run: as §1
Pseudomonas aeruginosa [13] = experiment: Antibacterial activity against Pseudomonas aeruginosa PA53 assessed as fold reduction in meropenem MIC at 15 uM after 16 hrs by microdilution method; format: functional; how it was run: as §1
Pseudomonas aeruginosa [14] = experiment: Antibacterial activity against Pseudomonas aeruginosa PA53 assessed as fold reduction in meropenem MIC at 30 uM after 16 hrs by microdilution method; format: functional; how it was run: as §1
Acinetobacter baumannii [15] = experiment: Antibacterial activity against Acinetobacter baumannii ATCC BAA-1605 assessed as fold reduction in imipenem MIC at 15 uM after 16 hrs by microdilution method; format: functional; how it was run: as §1
Pseudomonas aeruginosa [16] = experiment: Antibacterial activity against Pseudomonas aeruginosa PA53 assessed as fold reduction in ceftazidime MIC at 30 uM after 16 hrs by microdilution method; format: functional; how it was run: as §1
Acinetobacter baumannii [17] = experiment: Antibacterial activity against Acinetobacter baumannii ATCC BAA-1605 assessed as fold reduction in meropenem MIC at 15 uM after 16 hrs by microdilution method; format: functional; how it was run: as §1
Acinetobacter baumannii [18] = experiment: Antibacterial activity against Acinetobacter baumannii ATCC BAA-1605 assessed as reduction in CFU at 1 ug/ml after 6 hrs by time kill assay; format: functional; how it was run: as §2
Pseudomonas aeruginosa [19] = experiment: Antibacterial activity against Pseudomonas aeruginosa PA53 assessed as reduction in CFU at 4 ug/ml after 6 hrs by time kill assay; format: functional; how it was run: as §2
Acinetobacter baumannii [20] = experiment: Antibacterial activity against Acinetobacter baumannii ATCC BAA-1605 assessed as reduction in CFU at 4 ug/ml after 6 hrs by time kill assay; format: functional; how it was run: as §2
Pseudomonas aeruginosa [21] = experiment: Antibacterial activity against Pseudomonas aeruginosa PA53 assessed as reduction in CFU at 1 ug/ml after 6 hrs by time kill assay; format: functional; how it was run: as §2
Acinetobacter baumannii [22] = experiment: Antibacterial activity against Acinetobacter baumannii ATCC BAA-1605 assessed as fold reduction in imipenem MIC at 7.5 uM after 16 hrs by microdilution method; format: functional; how it was run: as §1
Pseudomonas aeruginosa [23] = experiment: Antibacterial activity against Pseudomonas aeruginosa PA53 assessed as fold reduction in ceftazidime MIC at 15 uM after 16 hrs by microdilution method; format: functional; how it was run: as §1
Acinetobacter baumannii [24] = experiment: Antibacterial activity against Acinetobacter baumannii ATCC BAA-1605 assessed as fold reduction in meropenem MIC at 7.5 uM after 16 hrs by microdilution method; format: functional; how it was run: as §1

| SMILES | fold change (FC) (Pseudomonas aeruginosa [1]) | fold change (FC) (Acinetobacter baumannii [2]) | MIC (Acinetobacter baumannii [8]) | MIC (Pseudomonas aeruginosa [9]) | fold change (FC) (Pseudomonas aeruginosa [11]) | other results |
| --- | --- | --- | --- | --- | --- | --- |
| Cl.Nc1ncc(-c2ccc(NC(=O)c3ccc(Br)cc3F)cc2)[nH]1 | 1 | 2 |  |  |  |  |
| Cl.Nc1ncc(-c2ccc(NC(=O)c3cc(Br)cc(Br)c3)cc2)[nH]1 | 1 |  |  |  |  | fold change (FC) (Acinetobacter baumannii [3]): 4 |
| Cl.Nc1ncc(-c2ccc(NC(=O)c3cccc(Cl)c3Cl)cc2)[nH]1 | 1 | 2 |  |  |  | Activity (Pseudomonas aeruginosa [4]): inactive; fold change (FC) (Acinetobacter baumannii [5]): 2; Activity (Pseudomonas aeruginosa [6]): inactive; Activity (Acinetobacter baumannii [7]): inactive |
| CCCCCCC(=O)Nc1ccc(-c2cnc(N)[nH]2)cc1 |  |  | 200 µM |  |  |  |
| Cl.Nc1nc(-c2ccc(NC(=O)c3ccc(Cl)cc3)cc2)c[nH]1 | 2 | 8 | > 200 µM | > 200 µM | 1 | fold change (FC) (Acinetobacter baumannii [10]): 4 |
| Cl.Nc1ncc(-c2ccc(NC(=O)c3ccc(I)cc3)cc2)[nH]1 | 1 | 2 |  |  |  |  |
| Cl.Nc1nc(-c2ccc(NC(=O)c3c(Cl)cc(Cl)cc3Cl)cc2)c[nH]1 | 4 |  | 100 µM | 200 µM | 1 | fold change (FC) (Acinetobacter baumannii [12]): 1; fold change (FC) (Acinetobacter baumannii [3]): 4 |
| Cl.Nc1nc(-c2ccc(NC(=O)c3cccc(Br)c3)cc2)c[nH]1 | 4 | 16 | > 200 µM | > 200 µM | 16 | fold change (FC) (Acinetobacter baumannii [10]): 8 |
| CCCCCCc1ccc(-c2c[nH]c(N)n2)cc1 |  |  | 100 µM |  |  |  |
| Cl.Nc1nc(-c2ccc(NC(=O)c3ccccc3F)cc2)c[nH]1 | 2 | 2 | > 200 µM | > 200 µM | 1 | fold change (FC) (Acinetobacter baumannii [10]): 1 |
| Cl.Nc1ncc(-c2ccc(NC(=O)c3ccc(F)c(Cl)c3)cc2)[nH]1 |  |  |  |  |  | fold change (FC) (Pseudomonas aeruginosa [13]): 1; fold change (FC) (Acinetobacter baumannii [3]): 4 |
| Cl.Nc1ncc(-c2ccc(NC(=O)c3ccc(Cl)c(Cl)c3)cc2)[nH]1 |  |  |  |  |  | fold change (FC) (Pseudomonas aeruginosa [14]): 1; fold change (FC) (Acinetobacter baumannii [3]): 64 |
| CCCCCC(=O)Nc1cccc(-c2c[nH]c(N)n2)c1 |  |  | 100 µM |  |  |  |
| Cl.Nc1nc(-c2ccc(NC(=O)c3cc(F)c(F)c(F)c3)cc2)c[nH]1 | 2 |  | 100 µM | 200 µM | 1 | fold change (FC) (Acinetobacter baumannii [12]): 8; fold change (FC) (Acinetobacter baumannii [3]): 8 |
| Cl.Nc1nc(-c2ccc(NC(=O)c3ccc(F)cc3)cc2)c[nH]1 | 2 | 4 | > 200 µM | 200 µM | 1 | fold change (FC) (Acinetobacter baumannii [10]): 2 |
| C[C@@H](O)[C@H]1C(=O)N2C(C(=O)O)=C(SCCNC=N)C[C@H]12 [IMIPENEM ANHYDROUS] |  |  | 16 µg/mL |  |  |  |
| Cl.Nc1nc(-c2ccc(NC(=O)c3ccc(Br)cc3)cc2)c[nH]1 | 2 | 16 | > 200 µM | > 200 µM | 1 | fold change (FC) (Acinetobacter baumannii [10]): 8 |
| Cl.Nc1ncc(-c2ccc(NC(=O)c3ccc(Cl)cc3Cl)cc2)[nH]1 | 1 | 4 |  |  |  |  |
| Cl.Nc1ncc(-c2ccc(NC(=O)c3cc(I)c(I)c(I)c3)cc2)[nH]1 | 1 | 2 |  |  |  |  |
| Cl.Nc1nc(-c2ccc(NC(=O)c3ccc(C(F)(F)F)cc3)cc2)c[nH]1 |  |  | 50 µM | 100 µM |  | fold change (FC) (Pseudomonas aeruginosa [14]): 8; fold change (FC) (Acinetobacter baumannii [15]): 4; fold change (FC) (Pseudomonas aeruginosa [16]): 8; fold change (FC) (Acinetobacter baumannii [17]): 4 |
| CCCCCc1ccc(C(=O)Nc2ccc(-c3cnc(N)[nH]3)cc2)cc1 |  |  | 200 µM |  |  |  |
| C[C@@H](O)[C@H]1C(=O)N2C(C(=O)O)=C(S[C@@H]3CN[C@H](C(=O)N(C)C)C3)[C@H](C)[C@H]12 [MEROPENEM] |  |  | 32 µg/mL |  |  | fold change (FC) (Acinetobacter baumannii [18]): <0.1; fold change (FC) (Pseudomonas aeruginosa [19]): 0.2; fold change (FC) (Acinetobacter baumannii [20]): <0.1; fold change (FC) (Pseudomonas aeruginosa [21]): 0.2 |
| Cl.Nc1nc(-c2ccc(NC(=O)c3cccc(F)c3)cc2)c[nH]1 | 2 | 4 | > 200 µM | 200 µM | 1 | fold change (FC) (Acinetobacter baumannii [10]): 2 |
| Cl.Nc1nc(-c2ccc(NC(=O)c3ccc(C(F)(F)F)c(F)c3)cc2)c[nH]1 |  |  | 25 µM | 50 µM |  | fold change (FC) (Acinetobacter baumannii [22]): 2; fold change (FC) (Pseudomonas aeruginosa [23]): 8; fold change (FC) (Acinetobacter baumannii [24]): 4; fold change (FC) (Pseudomonas aeruginosa [13]): 4 |
| Nc1ncc(-c2ccc(NC(=O)c3cc(F)cc(F)c3)cc2)[nH]1 |  | 16 | 200 µM | 100 µM (≈ 31.4 µg/mL) |  | fold change (FC) (Pseudomonas aeruginosa [14]): 2; fold change (FC) (Pseudomonas aeruginosa [16]): 1; fold change (FC) (Acinetobacter baumannii [10]): 8 |
| Cl.Nc1nc(-c2ccc(NC(=O)c3c(F)c(F)c(F)c(F)c3F)cc2)c[nH]1 | 2 | 2 | > 200 µM | > 200 µM | 1 | fold change (FC) (Acinetobacter baumannii [10]): 1 |
| Cl.Nc1ncc(-c2ccc(NC(=O)c3cccc(I)c3)cc2)[nH]1 | 1 | 8 |  |  |  |  |
| Nc1ncc(-c2ccc(NC(=O)/C=C/c3ccccc3)cc2)[nH]1 |  |  | 100 µM |  |  |  |
